Active and inactive are the calls of the source. The calls are words filed in the database; no cut-off is given here.
Columns and labels:
[1] = target: P2Y purinoceptor 2 (Homo sapiens) (UniProt P41231); test: Agonist activity at GFP tagged-human P2Y2 receptor expressed in human 1321N1 cells assessed as elevation in calcium level at 25 uM after 30 mins by fluorescence spectrophotometric analysis; type: functional, cell-based
[2] = target: T1, Ectonucleotide pyrophosphatase/phosphodiesterase family member 1 (Homo sapiens, UniProt P22413); test: Inhibition of human NPP1 expressed in COS7 cells assessed as production of p-nitrophenol using pnp-TMP as the substrate after 15 mins […]; type: cell-based, COS-7
T1 sequence (P22413 whole entry): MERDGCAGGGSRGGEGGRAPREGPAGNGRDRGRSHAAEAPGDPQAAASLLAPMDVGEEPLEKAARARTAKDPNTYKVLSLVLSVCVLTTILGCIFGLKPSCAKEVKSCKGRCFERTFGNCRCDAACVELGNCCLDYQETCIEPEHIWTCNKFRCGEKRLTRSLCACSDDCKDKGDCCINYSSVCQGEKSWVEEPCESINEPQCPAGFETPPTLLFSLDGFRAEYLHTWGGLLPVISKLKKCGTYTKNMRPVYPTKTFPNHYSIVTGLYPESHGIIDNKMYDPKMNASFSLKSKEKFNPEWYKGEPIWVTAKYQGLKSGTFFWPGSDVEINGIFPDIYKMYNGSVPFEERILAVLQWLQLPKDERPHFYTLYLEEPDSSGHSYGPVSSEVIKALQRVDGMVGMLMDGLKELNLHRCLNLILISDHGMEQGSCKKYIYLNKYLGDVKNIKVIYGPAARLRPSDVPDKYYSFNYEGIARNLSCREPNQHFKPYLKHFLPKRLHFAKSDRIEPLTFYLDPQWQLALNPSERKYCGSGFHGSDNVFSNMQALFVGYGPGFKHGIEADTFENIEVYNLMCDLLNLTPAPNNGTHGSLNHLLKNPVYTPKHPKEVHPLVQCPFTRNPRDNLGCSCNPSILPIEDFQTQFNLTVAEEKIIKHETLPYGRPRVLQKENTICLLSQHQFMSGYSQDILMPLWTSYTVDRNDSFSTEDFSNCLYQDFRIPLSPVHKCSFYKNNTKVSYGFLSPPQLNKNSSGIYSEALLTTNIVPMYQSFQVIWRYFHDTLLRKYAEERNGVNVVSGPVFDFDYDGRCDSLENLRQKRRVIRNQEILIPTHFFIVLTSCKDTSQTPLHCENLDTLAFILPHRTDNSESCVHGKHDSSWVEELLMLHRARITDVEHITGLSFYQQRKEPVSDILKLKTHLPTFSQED
How it was run: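 Human NPP1 COS-7 extract in Tris pH 8.5 buffer at 37 °C with pnp-TMP; p-nitrophenol read at 405 nm after 15 min. […] Values from Dixon and Cornish-Bowden plots of three independent experiments in triplicate.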

[3] = target: T2, Ectonucleotide pyrophosphatase/phosphodiesterase family member 1 (Homo sapiens) (UniProt P22413); test: Inhibition of human NPP1 in human HT29 cells assessed as production of p-nitrophenol using pnp-TMP as the substrate […]; type: cell-based; settings: HT-29
T2 sequence (whole entry): T1 sequence (P22413 whole entry)

[4] = target: T3, Ectonucleotide pyrophosphatase/phosphodiesterase family member 3 (Homo sapiens) (UniProt O14638); test: Inhibition of human NPP3 expressed in COS7 cells assessed as amount of inorganic phosphate released using ATP as the substrate at 100 uM after 15 mins by malachite green reagent method; type: cell-based; settings: COS-7
T3 sequence (whole entry): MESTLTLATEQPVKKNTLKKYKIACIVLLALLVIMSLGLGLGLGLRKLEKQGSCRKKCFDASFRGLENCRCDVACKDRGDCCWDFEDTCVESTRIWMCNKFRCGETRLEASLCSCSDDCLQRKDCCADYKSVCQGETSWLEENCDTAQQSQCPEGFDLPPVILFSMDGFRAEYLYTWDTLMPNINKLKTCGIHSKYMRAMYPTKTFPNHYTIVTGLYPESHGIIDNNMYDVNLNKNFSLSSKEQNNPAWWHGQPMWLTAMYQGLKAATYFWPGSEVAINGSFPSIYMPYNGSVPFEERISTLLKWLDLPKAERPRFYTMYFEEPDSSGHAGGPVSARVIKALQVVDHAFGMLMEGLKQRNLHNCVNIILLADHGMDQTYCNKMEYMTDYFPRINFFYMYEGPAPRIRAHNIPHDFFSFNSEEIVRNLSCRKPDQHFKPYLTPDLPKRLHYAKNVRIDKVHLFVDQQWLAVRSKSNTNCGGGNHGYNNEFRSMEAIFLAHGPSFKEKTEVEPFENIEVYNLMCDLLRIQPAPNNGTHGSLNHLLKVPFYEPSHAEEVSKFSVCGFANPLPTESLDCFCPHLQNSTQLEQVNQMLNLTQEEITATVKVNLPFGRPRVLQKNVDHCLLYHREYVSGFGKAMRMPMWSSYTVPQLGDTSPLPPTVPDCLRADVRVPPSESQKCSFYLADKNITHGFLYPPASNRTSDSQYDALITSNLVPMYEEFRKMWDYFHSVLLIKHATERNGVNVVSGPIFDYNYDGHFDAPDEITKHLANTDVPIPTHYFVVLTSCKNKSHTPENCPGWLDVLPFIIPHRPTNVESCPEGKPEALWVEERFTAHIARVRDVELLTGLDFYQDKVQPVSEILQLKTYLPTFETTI

[5] = target: T3, Ectonucleotide pyrophosphatase/phosphodiesterase family member 3 (Homo sapiens); test: Activity of human NPP3 expressed in COS7 cells assessed as production of p-nitrophenol using Ap5A as the substrate at 100 uM after 30 mins by malachite green reagent method; type: cell-based; settings: COS-7
[6] = target: T4, Ectonucleoside triphosphate diphosphohydrolase 8 (Homo sapiens) (UniProt Q5MY95); test: Inhibition of human NTPDase8 expressed in COS7 cells assessed as amount of inorganic phosphate released using ATP as the substrate at 100 uM after 15 mins by malachite green reagent method; type: cell-based; settings: COS-7
T4 sequence (whole entry): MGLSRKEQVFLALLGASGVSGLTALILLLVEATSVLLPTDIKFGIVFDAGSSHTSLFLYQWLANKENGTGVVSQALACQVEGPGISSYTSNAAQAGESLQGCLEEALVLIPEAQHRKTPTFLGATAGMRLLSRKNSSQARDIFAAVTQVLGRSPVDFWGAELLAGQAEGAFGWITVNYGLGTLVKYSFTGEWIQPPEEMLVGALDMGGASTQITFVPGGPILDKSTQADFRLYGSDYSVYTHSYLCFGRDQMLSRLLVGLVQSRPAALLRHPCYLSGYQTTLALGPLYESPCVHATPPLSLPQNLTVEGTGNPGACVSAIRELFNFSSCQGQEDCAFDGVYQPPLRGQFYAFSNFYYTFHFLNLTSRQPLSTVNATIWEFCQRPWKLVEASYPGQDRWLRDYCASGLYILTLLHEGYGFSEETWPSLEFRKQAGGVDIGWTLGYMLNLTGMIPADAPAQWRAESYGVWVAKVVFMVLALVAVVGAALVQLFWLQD
How it was run: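 Protein extracts of transfected COS-7 cells (ecto-5'-nucleotidase: 100 μM AMP substrate; NTPDases: 100 μM ATP) were preincubated 3 min at 37 °C in Tris-Ringer pH 7.3 with inhibitor at 100 μM final. After 15 min, malachite green stop; Pi read at 630 nm. Activity given as % of substrate-only control. Mean ± SD of three experiments in triplicate.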

Chain of P2Y purinoceptor 2 (Homo sapiens) (P41231 whole entry): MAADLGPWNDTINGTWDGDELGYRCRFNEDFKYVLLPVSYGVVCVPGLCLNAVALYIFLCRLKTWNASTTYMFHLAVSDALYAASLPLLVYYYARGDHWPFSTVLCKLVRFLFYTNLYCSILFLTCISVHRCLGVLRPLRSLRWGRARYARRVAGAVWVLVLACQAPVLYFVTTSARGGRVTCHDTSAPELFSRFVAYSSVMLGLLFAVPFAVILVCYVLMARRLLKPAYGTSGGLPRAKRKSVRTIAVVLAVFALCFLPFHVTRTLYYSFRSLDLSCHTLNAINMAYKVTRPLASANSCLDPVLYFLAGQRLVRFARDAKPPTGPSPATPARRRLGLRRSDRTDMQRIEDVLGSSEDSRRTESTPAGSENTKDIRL

Activity [1]	IC50 [2] [µM]	Ki [2] [µM]	inhibition [3] [%]	inhibition [4] [%]	Activity [5] [%]	inhibition [6]	SMILES
inactive	50	51	80	90	5.5	inactive	Nc1ncnc2c1ncn2[C@H]1C[C@H](O)[C@@H](COP(=O)(O)CP(=O)(O)OP(=O)(O)CP(=O)(O)OC[C@H]2O[C@@H](n3cnc4c(N)ncnc43)C[C@@H]2O)O1
inactive	63	20	90	90	12	inactive	BP(=O)(OP(=O)(O)CP(=O)(O)OC[C@H]1O[C@@H](n2cnc3c(N)ncnc32)[C@H](O)[C@@H]1O)OP(=O)(O)CP(=O)(O)OC[C@H]1O[C@@H](n2cnc3c(N)ncnc32)[C@H](O)[C@@H]1O
inactive	13	9	90	65	5.5	inactive	BP(=O)(OP(=O)(O)CP(=O)(O)OC[C@H]1O[C@@H](n2cnc3c(N)ncnc32)C[C@@H]1O)OP(=O)(O)CP(=O)(O)OC[C@H]1O[C@@H](n2cnc3c(N)ncnc32)C[C@@H]1O
inactive	33	13	80	65	11	inactive	Nc1ncnc2c1ncn2[C@@H]1O[C@H](COP(=O)(O)CP(=O)(O)OP(=O)(O)CP(=O)(O)OC[C@H]2O[C@@H](n3cnc4c(N)ncnc43)[C@H](O)[C@@H]2O)[C@@H](O)[C@H]1O

— ChEMBL document CHEMBL1799960, “Diadenosine 5',5''-(boranated)polyphosphonate analogues as selective nucleotide pyrophosphatase/phosphodiesterase inhibitors” (J Med Chem, 2010)
